Experimental data: ChEMBL document CHEMBL1152502, “Synthesis and antiproliferative activity of 2,4-disubstituted 6-aryl-7H-pyrrolo[3,2-d]pyrimidin-7-one 5-oxides” (2009)
Active and inactive are the calls of the source. No cut-off for these calls is given here.

Experiments:
WiDr [1] = test: Antiproliferative activity against human WiDr cells after 48 hrs by SRB assay; format: functional
In short: (§1)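 RPMI 1640 with 5% heat-inactivated FCS and 2 mM L-glutamine at 37 °C, 5% CO2. Seeded at 15,000 (WiDr, T-47D, HeLa) or 10,000 (A2780, SW1573, HBL-100) cells/well. Drug added day 1 in triplicate dilutions; vehicle DMSO 0.25% v/v final. 48 h, then TCA fixation and SRB staining read at OD 492 nm, background-corrected. GI50 from NCI percentage-growth formulas using T0 and T; mean of two to six experiments with SD.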

HBL-100 [2] = test: Antiproliferative activity against human HBL100 cells after 48 hrs by SRB assay; format: functional; conditions: HBL-100, 48 h; in short: as §1
HeLa [3] = test: Antiproliferative activity against human HeLa cells after 48 hrs by SRB assay; format: functional; in short: as §1
SW1573 [4] = test: Antiproliferative activity against human SW1573 cells after 48 hrs by SRB assay; format: functional; conditions: SW1573, 48 h; in short: as §1
T47D [5] = test: Antiproliferative activity against human T47D cells after 48 hrs by SRB assay; format: functional; in short: as §1
A2780 = test: Antiproliferative activity against human A2780 cells after 48 hrs by SRB assay; format: functional; conditions: A2780, 48 h; in short: as §1
T47D [6] = test: Cell cycle arrest in human T47D cells by decrease in accumulation at S phase at 2 uM after 24 hrs by flow cytometry; format: functional, cell-based
In short: (§2)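 Cells seeded at 2.5–5 × 10^5 per well in six-well plates. After 24 h, compound added at three concentrations for a further 24 h; controls without drug. Cells trypsinized, fixed in ice-cold 70% ethanol overnight at −20 °C, treated with RNase (37 °C, 30 min, dark) and stained with propidium iodide. DNA content measured by flow cytometry, 25,000 cells/sample.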

HBL-100 [7] = test: Cell cycle arrest in human HBL100 cells by increase in accumulation at G2/M phase at 2 uM after 24 hrs by flow cytometry; format: functional, cell-based; in short: as §2
HeLa [8] = test: Cell cycle arrest in human HeLa cells by accumulation at subG1 phase after 24 hrs by flow cytometry; format: functional, cell-based; in short: as §2
SW1573 [9] = test: Cell cycle arrest in human SW1573 cells by decrease in accumulation at G1 phase at 2 uM after 24 hrs by flow cytometry; format: functional, cell-based; in short: as §2
WiDr [10] = test: Cell cycle arrest in human WiDr cells by accumulation at subG1 phase after 24 hrs by flow cytometry; format: functional, cell-based; in short: as §2
T47D [11] = test: Cell cycle arrest in human T47D cells by decrease in accumulation at G1 phase at 2 uM after 24 hrs by flow cytometry; format: functional, cell-based; in short: as §2
SW1573 [12] = test: Cell cycle arrest in human SW1573 cells by accumulation at subG1 phase after 24 hrs by flow cytometry; format: functional, cell-based; in short: as §2
HBL-100 [13] = test: Cell cycle arrest in human HBL100 cells by decrease in accumulation at S phase at 2 uM after 24 hrs by flow cytometry; format: functional, cell-based; in short: as §2
HBL-100 [14] = test: Cell cycle arrest in human HBL100 cells by decrease in accumulation at G1 phase at 2 uM after 24 hrs by flow cytometry; format: functional, cell-based; in short: as §2
HBL-100 [15] = test: Cell cycle arrest in human HBL100 cells by accumulation at subG1 phase after 24 hrs by flow cytometry; format: functional, cell-based; in short: as §2
T47D [16] = test: Cell cycle arrest in human T47D cells by increase in accumulation at G2/M phase at 2 uM after 24 hrs by flow cytometry; format: functional, cell-based; in short: as §2
SW1573 [17] = test: Cell cycle arrest in human SW1573 cells by decrease in accumulation at S phase at 2 uM after 24 hrs by flow cytometry; format: functional, cell-based; in short: as §2
T47D [18] = test: Cell cycle arrest in human T47D cells by accumulation at subG1 phase after 24 hrs by flow cytometry; format: functional, cell-based; in short: as §2
SW1573 [19] = test: Cell cycle arrest in human SW1573 cells by increase in accumulation at G2/M phase at 2 uM after 24 hrs by flow cytometry; format: functional, cell-based; in short: as §2

Row | Compound | GI50 (HeLa [3]) [µM] | GI50 (SW1573 [4]) [µM] | GI50 (T47D [5]) [µM] | GI50 (A2780) [µM] | GI50 (WiDr [1]) [µM] | GI50 (HBL-100 [2]) [µM] | further results
1 | CSc1nc2c(c(N3CCCC3)n1)[N+]([O-])=C(c1ccccc1)C2=O | > 100 | > 100 | > 100 | > 100 | > 100 | > 100 | 
2 | CCc1ccc(C2=[N+]([O-])c3c(N)ncnc3C2=O)cc1 | 75 | 40 | 82 | 39 | 70 | 54 | 
3 | CSc1nc(NCCN2CCOCC2)c2c(n1)C(=O)C(c1ccccc1)=[N+]2[O-] | > 100 | > 100 | > 100 | > 100 | > 100 | 24 | 
4 | C[S+]([O-])c1nc(N)c2c(n1)C(=O)C(c1ccccc1)=[N+]2[O-] (centres undefined) | > 100 | > 100 | > 100 | 79 | > 100 | 32 | 
5 | CSc1nc(NCc2ccccc2)c2c(n1)C(=O)C(c1ccccc1)=[N+]2[O-] | 36 | 26 | 81 | 59 | 79 | 27 | 
6 | Nc1ncnc2c1[N+]([O-])=C(c1ccccc1)C2=O | > 100 | 85 | > 100 | 30 | > 100 | 72 | 
7 | Cc1ccc(C2=[N+]([O-])c3c(N)ncnc3C2=O)cc1 | > 100 | > 100 | > 100 | > 100 | > 100 | > 100 | 
8 | Nc1nc(N2CCOCC2)nc2c1[N+]([O-])=C(c1ccccc1)C2=O | 38 | 27 | 7.5 | 37 | 20 | 22 | 
9 | CN1CCN(c2nc(N)c3c(n2)C(=O)C(c2ccccc2)=[N+]3[O-])CC1 | > 100 | 23 | > 100 | 24 | 46 | 18 | 
10 | Nc1nc(NCCc2ccccc2)nc2c1[N+]([O-])=C(c1ccccc1)C2=O | > 100 | 22 | 41 | 37 | 71 | 17 | 
11 | CSc1nc(N)c2c(n1)C(=O)C(c1ccc(C)cc1)=[N+]2[O-] | > 100 | 31 | > 100 | 93 | > 100 | 28 | 
12 | CCc1ccc(C2=[N+]([O-])c3c(N)nc(SC)nc3C2=O)cc1 | 80 | 37 | 43 | 54 | 53 | 37 | 

Now those with a lower GI50 (HeLa [3]), led by results:

Row | GI50 (HeLa [3]) [µM] | GI50 (SW1573 [4]) [µM] | GI50 (T47D [5]) [µM] | GI50 (A2780) [µM] | Compound | GI50 (WiDr [1]) [µM] | GI50 (HBL-100 [2]) [µM] | further results
13 | 20 | 2.1 | 16 | 2.3 | CN(C)CCCNc1nc(N)c2c(n1)C(=O)C(c1ccccc1)=[N+]2[O-] | 19 | 2 | 
14 | 15 | 14 | 17 | 2.9 | Nc1nc(NCCN2CCOCC2)nc2c1[N+]([O-])=C(c1ccccc1)C2=O | 16 | 3.4 | 
15 | 7.6 | 6.8 | 2.8 | 1.9 | C=CCNc1nc(N)c2c(n1)C(=O)C(c1ccccc1)=[N+]2[O-] | 4.7 | 2.7 | 
16 | 3.5 | 3.3 | 2.7 | 2.9 | Nc1nc(N2CCCCC2)nc2c1[N+]([O-])=C(c1ccccc1)C2=O | 3.7 | 1.7 | 
17 | 19 | 12 | 14 | 1.9 | COC(=O)CNc1nc(N)c2c(n1)C(=O)C(c1ccccc1)=[N+]2[O-] | 18 | 2.8 | 
18 | 16 | 6.2 | 13 | 2.6 | Nc1nc(NCCN2CCCC2)nc2c1[N+]([O-])=C(c1ccccc1)C2=O | 14 | 1.8 | 
19 | 29 | 30 | 4 | 3.7 | Nc1nc(NCc2ccccc2)nc2c1[N+]([O-])=C(c1ccccc1)C2=O | 24 | 5.1 | 
20 | 2 | 1.3 | 0.35 | 1.8 | Nc1nc(N2CCCCCC2)nc2c1[N+]([O-])=C(c1ccccc1)C2=O | 1.8 | 1.4 | Activity (T47D [6]): Active; Activity (HBL-100 [7]): Active; Activity (HeLa [8]): Dose-dependent effect; Activity (SW1573 [9]): Active; Activity (WiDr [10]): Dose-dependent effect; Activity (T47D [11]): Active; Activity (SW1573 [12]): Dose-dependent effect; Activity (HBL-100 [13]): Active; Activity (HBL-100 [14]): Active; Activity (HBL-100 [15]): Dose-dependent effect; Activity (T47D [16]): Active; Activity (SW1573 [17]): Active; Activity (T47D [18]): Dose-dependent effect; Activity (SW1573 [19]): Active
